High-throughput results: PubChem BioAssay, several laboratories
EBV gp42 inh: blocks Epstein-Barr virus glycoprotein 42 binding | Q1HVG2 | Fluorescence polarization binding assay, mP read-out | inhibition, % (tested at 21.74 µM) | 220,000 tested, 0.42% active; in the data active means inhibition above about 50%
Target sequence (Q1HVG2 whole entry, looked up): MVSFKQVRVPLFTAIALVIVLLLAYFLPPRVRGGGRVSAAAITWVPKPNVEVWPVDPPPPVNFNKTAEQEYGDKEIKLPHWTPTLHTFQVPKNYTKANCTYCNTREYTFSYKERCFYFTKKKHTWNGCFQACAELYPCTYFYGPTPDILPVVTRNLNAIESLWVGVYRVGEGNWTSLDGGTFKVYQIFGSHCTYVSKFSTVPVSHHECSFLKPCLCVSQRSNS
Tb MetRS inh: blocks T. brucei methionyl-tRNA synthetase activity | 360,000 tested, 0.4% active | purified T. brucei MetRS, ATP depletion, Kinase-Glo luminescence | AID 624268 | inhibition, % at 11.9 µM;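 active means inhibition above a per-plate cutoff of the control wells' mean inhibition plus 3 SD, cut at about 5.5% in these data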;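 further: 0% = DMSO wells median and 100% = median of wells with control inhibitor compound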
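technique = Kinase-Glo luminescence, ATP depletion format | system = purified MetRS (methionyl-tRNA synthetase) enzyme from Trypanosoma brucei | timing = 15 min preincubation, 2 h reaction, all 25 °C | evaluation = percent inhibition versus plate control medians | dosing = single dose, 11.9 µM final nominal, 0.9% final DMSO | also added = substrates ATP, L-methionine and bulk Escherichia coli tRNA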
MPTP block: permeability transition pore inhibition; isolated mouse mitochondria, Ca2+ swelling absorbance, 30 min; inhibition, % at 10 µM; 360,000 tested, 1.4% active; AID 602449;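 active means inhibition of 50% or more, scaled per plate between neutral and stimulator controls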;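 further: 0% = DMSO wells given calcium and 100% = 1 mM EGTA wells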
WT yeast gro inh: growth inhibition of WT yeast, mitochondrial fusion screen; mitochondrial fusion phenotypic screen, WT strain; inhibition, % at 10 µM; 190,000 tested, 2.1% active; AID 1362; in the data active means inhibition above about 58%; tested in S. cerevisiae
CHOP inhibitor: CHOP inhibition in unfolded protein response. inhibition, % at 10 µM. 220,000 tested, 3.8% active. CHO-K1 CHOP-promoter luciferase, tunicamycin-induced, 15-18 h. AID 2732;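 active means compounds that reduced the stress-induced luciferase reporter signal by more than about 70% of percent inhibition, limit read from the data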;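 further: 0% = tunicamycin plus vehicle and 100% = wells without tunicamycin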
GRIN3A LBD mod: modulates the human NR3A ligand-binding domain. AID 1259313. NR3A LBD differential scanning fluorimetry, Tm shift; 0% = protein alone, 100% = glycine-bound protein. Tm shift relative to glycine control, % at 25 µM. 340,000 tested, 2.5% active;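 active means melting temperature shift of at least 10% of the positive control shift, at one fixed dose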
CHOP confirm: confirmation of CHOP induction inhibitors. inhibition, % at 10 µM. 2,100 tested, 45% active. shares compounds with CHOP inhibitor. CHO-CHOP promoter luciferase reporter, tunicamycin-induced, luminescence;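 active means mean of three repeat readings of reporter signal inhibition above a set limit, cut at about 70% in these data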;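 further: 0% = tunicamycin plus vehicle and 100% = wells lacking tunicamycin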
Numbers without * were called inactive; / = not tested or not shown. Rows were chosen to be rich in hits. Some 6.4% of all compounds tested hit in one or more screens of this group.

SMILES	EBV gp42 inh	Tb MetRS inh	MPTP block	WT yeast gro inh	CHOP inhibitor	GRIN3A LBD mod	CHOP confirm
O=S1(=O)CC(O)C(N=Nc2c(O)n(Cc3ccccc3)c3ccccc23)C1 (stereo not given)	-17.9	0.3	-0.8	/	2.8	-1.3	/
Cc1ccc(-n2c(Cc3cccn3C)nnc2SCC(N)=O)cc1	-4.1	-0.6	-2.0	-10.5	11.4	2.2	/
C=CCn1c(O)c(C2=c3ccccc3=NC2=O)sc1=Nc1ccc(O)cc1	1.8	-0.4	4.9	94.1*	104.3*	-1.0	37.5
CS(=O)(=O)c1ccc2nc(NC(=O)c3ccc(Cl)cc3)sc2c1	/	0.4	1.6	/	/	8.4	/
O=C(CNC(=O)c1cccc(Cl)c1)N/N=C/c1cccnc1	-5.9	1.4	1.7	/	-1.5	0.3	/
Cc1cc(/C=c2/sc3nc4ccccc4n3c2=O)c(C)n1-c1ccccn1	-23.5	-0.2	-0.4	18.8	106.6*	-0.2	118.5*
Oc1ccc2ccccc2c1C=NCc1ccccc1	-3.6	0.0	-0.1	/	17.4	-0.9	/
Cc1cccc(NC(=O)c2cc(S(=O)(=O)N3CCCCC3)c[nH]2)c1	/	-0.5	-0.1	/	/	/	/
CC(=O)Oc1cc2oc(=O)c3c(c2cc1Cl)CCC3	-18.1	-0.5	1.1	12.8	99.2*	1.6	6.2
COc1ccc2cc(C(=O)N/N=C/c3sc4ccccc4c3O)ccc2c1	-114.3	-0.7	21.6	1.0	97.1*	11.6*	-16.7
Cc1cc(N2CCN(c3ccccc3)CC2)n2ncnc2n1	-26.0	0.0	0.6	-14.6	-14.5	0.3	/
COc1ccc(CCNC(=O)c2nnn(-c3ccc4c(c3)OCCO4)c2N)cc1OC	-4.2	-0.6	0.9	0.0	96.8*	0.1	83.6*
COc1cccc(NC(=S)NNC(=O)c2ccccc2OC(F)F)c1	-16.8	-0.5	0.0	-7.4	3.2	-3.4	/
CCN(CC)C(=S)Sc1c(-c2ccccc2)c2cc(Cl)ccc2[nH]c1=O	-0.5	-0.1	-4.8	24.6	97.3*	-5.8	47.5
CC(=O)Nc1cccc(OCCOc2cccc([N+](=O)[O-])c2)c1	/	-0.5	1.4	/	/	2.6	/
CC(C)c1c(C(=O)N/N=C/c2ccoc2)nnn1-c1nonc1N	/	0.6	1.7	/	/	-19.6	/
COC(OC)c1ccnc(-c2ccc(OC(=O)c3ccccc3)cc2)n1	-0.2	-0.7	2.2	17.1	39.1	1.1	/
COc1cc(/C=C(/C#N)c2nc3ccccc3[nH]2)ccc1OCC(=O)Nc1ccccc1C	8.4	0.1	2.1	3.5	59.8	-0.8	/
CCCCN=c1scc(-c2ccc3c(c2)NC(=O)CO3)n1N=C1CCCC1	-22.8	-0.5	5.5	49.5	106.0*	-3.1	105.1*
Cc1nn2c(N)c(C#N)cnc2c1-c1ccc(Cl)cc1	-11.3	-1.2	-1.3	6.4	97.8*	2.2	-26.0
Nc1c2nc(-c3ccccc3)[nH]c(=O)c2nc(=O)n1-c1ccccc1	-10.9	-0.4	3.4	/	102.7*	3.0	-5.7
CC(C)(C)c1cc(CN2CCCC(O)C2)c(O)c(C(C)(C)C)c1 (stereo not given)	-1.7	-0.9	14.3	11.9	107.2*	-5.4	108.7*
Cc1ccc(-n2c(=O)[nH]c3c(C(N)=O)nc(-c4ccc(C)o4)nc32)cc1	-7.0	-0.2	-6.5	3.8	106.8*	-0.7	120.7*
Cc1ccc(S(=O)(=O)N2CCC(Oc3cccc(C(F)(F)F)c3)CC2)cc1	/	-0.7	2.1	/	/	0.4	/
CC1(C)C(C=C(Cl)Cl)C1C(=O)Nc1ccc([N+](=O)[O-])cc1 (stereo not given)	7.0	/	/	73.5	104.3*	8.0	58.4
SMILES	EBV gp42 inh	Tb MetRS inh	MPTP block	WT yeast gro inh	CHOP inhibitor	GRIN3A LBD mod	CHOP confirm
Cc1ccc(OCC(O)Cn2c(=N)n(Cc3ccccc3)c3ccccc32)cc1 (stereo not given)	-18.1	-0.7	-2.9	-1.8	104.9*	-1.3	50.4
CCCCN1C(=O)N(c2ccc(Cl)cc2)C(C)(O)CC1(C)C (stereo not given)	/	-0.9	0.2	/	/	2.2	/
Nc1nc(SCc2ccc(Cl)cc2Cl)nc2nc3c(cc12)CCCC3	-90.8	1.2	7.2	22.6	103.3*	-3.4	-37.5
COc1cccc(/C=C2/Sc3ccc(C(=O)NCCCN4CCCC4)cc3NC2=O)c1	/	0.3	-1.1	/	/	-2.0	/
CC(C)n1ncc2c(C(=O)O)cc(C3CC3)nc21	-14.1	0.1	2.5	/	4.3	1.1	/
COc1cc(/C=C/C(=O)OC2CC3CCC2(C)C3(C)C)ccc1O (stereo not given)	-17.6	0.4	0.2	/	99.7*	2.1	102.5*
N#CC1=C(N)N2C(=C(C#N)C13CCN(Cc1ccccc1)CC3)Nc1ccccc12	-10.1	-0.4	-1.5	0.8	-13.0	-1.3	/
COc1ccc(-c2[nH]c(-c3ccc(Cl)cc3)nc2SCC(=O)Nc2nccs2)cc1	-0.9	0.1	4.2	31.5	98.2*	11.5*	33.3
CCOC(=O)c1cc2c(C)n(-c3ccc(OCC)cc3)c(C)c2ccc1=O	-5.5	0.2	9.6	/	-143.4	1.9	/
CCOC(=O)N1CCC(NC(=O)c2cc(C(=O)NCc3ccc(F)cc3)ccc2CO)CC1	5.9	-0.4	-1.7	7.6	9.3	1.4	/
CCCCN1C(=O)C2(NNc3ccccc3O2)c2ccccc21 (stereo not given)	-7.4	0.4	1.3	25.9	102.8*	0.6	-2.0
COc1ccccc1-c1cn[nH]c1-c1ccc(OCc2ccc([N+](=O)[O-])cc2)cc1O	-12.1	0.6	16.0	/	99.1*	4.2	-11.0
COc1ccc(CNCC2COc3ccccc3O2)cc1 (stereo not given)	/	0.4	0.4	/	/	-2.2	/
COC(=O)c1[nH]c2ccc(F)cc2c1NC(=O)Nc1ccc(OC)cc1	-0.2	-0.2	4.0	-12.0	-31.4	-1.0	/
CCCOC(=O)c1cc(-c2ccc(/C=C3/C(=O)N(C)C(=O)C(C#N)=C3C)o2)ccc1Cl	/	-0.1	6.6	/	/	-4.7	/
Cc1cccnc1NC(=O)CNC(=O)C12CC3CC(CC(Cl)(C3)C1)C2	/	-0.5	-1.5	/	/	3.0	/
COc1ccc(S(=O)(=O)Nc2ccc3c(c2)C(=O)N([C@@H](C)CO)C[C@@H](C)[C@H](CN(C)C(=O)CCCN(C)C)OCCCC[C@H](C)O3)cc1	/	-1.2	-0.9	/	/	/	/
Cc1cc(Oc2cc(N)cc([N+](=O)[O-])c2)ccc1Cl	-6.7	0.3	0.1	-0.6	101.7*	-4.0	4.2
O=C(NCc1ccco1)/C(=C/C=C\c1ccccc1)NC(=O)c1ccc(Br)o1	-6.2	0.3	1.6	-19.3	9.4	0.2	/
COc1ccc(NC(=O)C2CC3C=CC2C3)c([N+](=O)[O-])c1 (stereo not given)	/	-0.4	-0.1	/	/	-1.0	/
CC(c1ccccc1F)n1cc(C(=O)NCCCc2nc3ccccc3[nH]2)nn1 (stereo not given)	-9.0	-0.3	-0.1	-8.0	96.6*	-1.8	19.9
